# A selection: hits, their analogues and other compounds. The true share with any hit is near 1.9%.
# CHRM5 PAM = positive allosteric modulators of human muscarinic M5 receptor | activation, % at 3 µM | AID 624038 | 0.3% of 360,000 active | CHO-K1 hM5, Fluo-8 calcium, ACh EC20 PAM; 0% = ACh EC20, 100% = ACh EC100;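 active means activation above the run cutoff, the mean activation of all test compounds plus 3 SD, cut at about 18% in these data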
#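 Probe or stimulus: acetylcholine, EC20 level; Assay system: human M5 receptor in CHO-K1 cells; Schedule: compound preincubation 140 s before EC20 acetylcholine addition; Technique: intracellular calcium via Fluo-8 fluorescence; Dosing: single-point, 3 µM nominal; Read-out basis: percent activation from peak-over-basal fluorescence ratio, scaled EC20-to-EC100 acetylcholine; Repeats: one well per compound, no replicates.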
# CHRM5 agonist = CHRM5 agonism in calcium assay; activation, % at 3 µM; P08912; CHO-K1 hM5 cells, Fluo-8 calcium fluorescence; 0% DMSO wells, 100% maximal acetylcholine response; AID 624037; 0.19% of 360,000 active;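 active means activation above the run's mean over test compounds plus 3 SD, cut at about 23% in these data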;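 further: signal is peak over basal fluorescence ratio across the kinetic read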
# CHRM4 antagonist = antagonists of human muscarinic M4 receptor (CHRM4). P08173. CHO-hM4 cells, ACh EC80, Fluo-8 calcium fluorescence. inhibition, % at 3 µM. 0.73% of 360,000 active. AID 624125;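 active means inhibition above its plate's cutoff, the mean inhibition of sample wells plus 3 SD, cut at about 27% in these data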;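 further: 0% = acetylcholine EC80 with DMSO and 100% = DMSO without agonist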
# Target sequence (P08173 whole entry, looked up): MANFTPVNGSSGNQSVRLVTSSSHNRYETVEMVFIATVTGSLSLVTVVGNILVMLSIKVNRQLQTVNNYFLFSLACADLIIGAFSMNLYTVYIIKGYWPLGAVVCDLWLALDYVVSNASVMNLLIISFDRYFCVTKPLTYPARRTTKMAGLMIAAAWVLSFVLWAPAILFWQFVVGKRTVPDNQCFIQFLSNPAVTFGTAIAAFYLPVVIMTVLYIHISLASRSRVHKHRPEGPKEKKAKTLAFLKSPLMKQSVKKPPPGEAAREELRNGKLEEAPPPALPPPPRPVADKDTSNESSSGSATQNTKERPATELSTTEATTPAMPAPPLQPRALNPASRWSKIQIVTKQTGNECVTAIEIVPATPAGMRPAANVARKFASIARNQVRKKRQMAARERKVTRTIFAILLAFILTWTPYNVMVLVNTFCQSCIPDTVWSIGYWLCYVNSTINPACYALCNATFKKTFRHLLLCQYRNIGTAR
# M5 antag = CHRM5 antagonism in calcium assay; P08912; 0.59% of 360,000 active; CHO-hM5 cells, Fluo-8 calcium fluorescence, ACh EC80; inhibition, % at 3 µM;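 active means inhibition above a per-plate cutoff, the mean of that plate's test compounds plus 3 SD, cut at about 27% in these data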;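 further: 0% = acetylcholine EC80 with DMSO and 100% = DMSO without agonist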
# CHRM4 PAM = CHRM4 positive allosteric modulation | P08173 | CHO-K1 hM4/Gqi5, Fluo-8 calcium fluorescence, ACh EC20; 0% = ACh EC20, 100% = maximal ACh | activation, % at 3 µM | 0.4% of 360,000 active | AID 624126;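 active means activation above its plate's cutoff, the mean activation of sample wells plus 3 SD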
# M4 ag = CHRM4 agonism in calcium assay; P08173; CHO-K1 hM4/Gqi5, Fluo-8 calcium fluorescence; vehicle 0%, full acetylcholine response 100%; activation, % at 3 µM; 0.14% of 360,000 active;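 active means activation above the run mean over all test wells plus 3 SD, cut at about 32% in these data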;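 further: peak over basal fluorescence ratio per well then scaled between controls; 0% = DMSO wells and 100% = acetylcholine at EC100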
# * hit, by the source's call.
SMILES,CHRM5 PAM,CHRM5 agonist,CHRM4 antagonist,M5 antag,CHRM4 PAM,M4 ag
CCN(CC)CCNC(=O)Cn1nc(-c2ccc(C)cc2)ccc1=O,5.0,-2.3,10.8,-4.4,0.5,1.0
Cc1ccc(NC2CCCN(C(=O)Cc3nonc3C)C2)cc1C (centres undefined),-1.8,-4.3,-6.3,-4.9,4.3,0.5
Cc1cc(C)c(OCC(=O)OC(C)C(=O)NC2CC2)c(C)c1 (centres undefined),0.5,-2.5,4.4,-3.5,-0.8,2.0
O=C(C1CCN(c2ccc(N3CCOCC3)nn2)CC1)N1CCc2ccccc2C1,1.5,-0.7,46.4*,3.5,-16.8,1.0
CC(C)(C)OC(=O)NCCCCCc1cn([C@@H](CO)C(=O)NCCCCCCCCCCC(=O)N2CCN(C(=O)OC(C)(C)C)CC2)nn1,-39.6,1.4,68.7*,38.2*,-17.0,33.7*
O=C(Nc1ccccc1)Nc1cc([N+](=O)[O-])ccc1F,-14.3,6.2,-10.8,4.5,2.9,10.6
COc1ccc(C)cc1S(=O)(=O)N1CCN(C(=O)c2ncoc2-c2cccc(C)c2)CC1,-7.5,-5.7,-3.4,28.5*,-1.7,6.0
NC(=O)CCN1CCN(CCOC2Cc3cc(Cl)ccc3Sc3ccccc32)CC1 (centres undefined),-14.9,-4.9,3.8,28.2*,-18.3,7.0
CN(C)S(=O)(=O)c1cccc(NC(=O)c2ccccc2OCc2ccc(F)cc2)c1,-3.5,2.1,-26.5,5.2,-8.5,10.8
CC(O)Cc1cn([C@@H](CCCCN)C(=O)N2CCNCC2)nn1 (some centres undefined),6.4,2.6,-9.4,9.3,0.8,0.5
O=C(Nc1cc([N+](=O)[O-])ccc1F)c1ccc2ccccc2c1,14.1,4.4,-12.3,-16.1,3.3,0.2
COC(=O)c1[nH]c2ccc(C)cc2c1NC(=O)CCN1CCN(Cc2ccc3c(c2)OCO3)CC1,-12.2,-7.5,24.6,32.6*,-15.0,1.8
COc1ccc2noc3c2c1C(=O)c1ccccc1-3,-17.0,51.4*,36.5*,27.9*,-21.6,59.3*
O=C(Nc1nnc(SCCC2OCCO2)s1)C1CC(=O)N(c2ccccc2)C1 (centres undefined),-0.3,-0.6,-7.8,-4.7,-2.7,3.5
COc1ccc2sc(C)nc2c1NC(C)=O,-1.6,-2.2,-4.2,2.9,4.9,0.2
COc1ccc(CC(=O)Nc2cccc(-c3nnc(-c4cccc(C)c4)o3)c2)cc1OC,-24.5,7.4,21.3,35.9*,-20.9,21.2
OCC[C@@H]1C[C@H](O)[C@@H](O)[C@@]2(CCCc3ccccc3O2)O1,2.1,1.5,12.8,11.2,-3.9,0.3
CCCCc1nc2n[nH]c(N)c2c2c1CCCC2,22.3*,-3.7,-1.6,9.0,9.4,0.3
Cc1[nH]n(-c2ccccc2)c(=O)c1C(=O)c1ccccc1,20.6*,4.5,-7.1,-16.8,10.1,0.8
COc1ccc(C2=Nn3c(nnc3-c3ccc(OC)cc3)SC2)cc1,-4.7,-4.5,27.6*,9.2,7.4,3.1
Cc1cccc(C)c1NC(=O)c1ccc([N+](=O)[O-])s1,10.8,-5.4,-16.5,2.7,24.5*,2.3
COCCNC(=O)CN(Cc1ccccc1)S(=O)(=O)c1ccc2nc(C)sc2c1,-4.1,-1.1,-1.5,6.8,-5.8,0.2
Cc1ccccc1N(Cc1cc(=O)[nH]c2ccccc12)C(=O)C(C)C,-1.2,-1.6,-15.1,-4.7,-5.7,2.3
Cc1ccc(C(=O)Cn2c(C)cc(C)c(C#N)c2=O)cc1,29.2*,4.8,-11.9,-8.4,5.2,1.2
O=[N+]([O-])c1ccc(S(=O)(=O)Nc2ccncc2)cc1,4.1,-0.8,2.3,2.1,0.2,1.4
SMILES,CHRM5 PAM,CHRM5 agonist,CHRM4 antagonist,M5 antag,CHRM4 PAM,M4 ag
COC(=O)[C@@]1(C(C)C)N=C(c2cc(OC)c(OC)c(OC)c2)[C@]2(O1)C(=O)N(C)c1ccc(Br)cc12,-3.7,1.0,-3.4,-3.1,3.9,4.0
COC(=O)c1ccc(Oc2ccc3nnc(C)n3n2)cc1,5.2,2.5,6.8,-0.8,12.0,0.1
COc1ccc(-n2nc(C(=O)NCC(=O)N3CCC(C)CC3)c3ccccc3c2=O)cc1Cl,-4.0,-3.2,-19.4,2.5,-3.6,15.5
COc1ccc(N2C(=O)c3cccc4c(N(C)CCO)ccc(c34)C2=O)cc1,-8.9,24.1*,1.4,7.0,1.3,7.4
O=C(N/N=C\c1ccc(Sc2ccccn2)o1)c1cccc(Br)c1,-7.2,-0.5,-7.9,-0.9,7.1,6.3
Cc1cccc2sc(NC(=O)C3CCN(S(=O)(=O)c4cc([N+](=O)[O-])ccc4Cl)CC3)nc12,-11.3,3.8,28.7*,19.9,-23.9,11.3
Cc1cc2nc(-c3cccc(Br)c3)c(CC3CCCCC3)n2c(C)c1Br,-1.5,3.6,-13.8,-4.7,5.8,1.2
CCC(C)n1c(NC(=O)c2ccccc2)c(C#N)c2nc3ccccc3nc21 (centres undefined),18.5*,17.2,-5.5,-5.3,5.6,2.2
CCC(C)N(CCNC(=O)CC1Oc2ccc(C)cc2NC1=O)C1CCCCC1 (centres undefined),-21.9,-6.0,71.3*,18.5,-18.3,-0.5
O=C(Nc1ccc(Cl)cc1)[C@@H]1[C@@H]2C(=O)N(c3ccc4ccccc4c3)C(=O)[C@@H]2[C@H]2C=CC=NN21,32.1*,-1.1,-7.8,19.9,2.9,-0.5
COc1ccc(COc2ccccc2C(=O)NCc2ccccc2)cc1F,-18.8,4.2,19.3,27.7*,-14.6,13.9
CC1=CC(C)(C)NC(=S)N1c1ccccc1C,-2.3,-0.1,12.3,16.3,-5.0,0.9
CC(C)C[C@H](N)c1nnc(S(=O)(=O)Cc2ccc(F)cc2)o1,0.6,0.0,27.7*,3.2,-2.3,0.7
Nc1cnccc1C(=O)O,-14.7,23.8*,3.0,2.9,2.5,5.4
CCNC(=O)C1(C)CCCN(C(=O)c2nc(C)oc2C)C1 (centres undefined),-2.7,2.0,-1.3,-1.5,3.9,1.2
CCN(CC)c1ccc(C2C(C(=O)OCCOC(C)C)=C(C)NC3=C2C(=O)CCC3)cc1 (centres undefined),-21.0,-6.9,33.2*,25.1,-20.4,0.6
O=C(Cc1ccccc1)N1CCc2[nH]nc(-c3ccccc3)c2C1,9.4,-3.5,14.8,14.3,18.0*,10.1
COc1ccccc1N1C(=O)C2C(C(=O)c3ccccc3)=NN(c3ccc(C)cc3)C2C1=O (centres undefined),14.1,7.7,0.3,-9.8,-7.7,1.2
Cn1c(N)c(C(=O)CSc2nc3ccccc3c(=O)n2CCCN2CCOCC2)c(=O)n(C)c1=O,-9.6,-1.2,-17.6,4.9,-3.3,5.5
